In ChEMBL document CHEMBL3352372, “Design, synthesis and 3D-QSAR studies of new diphenylamine containing 1,2,4-triazoles as potential antitubercular agents” (Eur J Med Chem, 2014):
In brackets after ≈: the same amount, converted by molar mass.

Columns and labels:
[1] = system: Mycobacterium tuberculosis; assay: Antitubercular activity Mycobacterium tuberculosis H37Rv assessed as growth inhibition after 5 days by MABA method; format: functional; conditions: for MIC: Mycobacterium tuberculosis, H37Rv, 120 h
Method in brief: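 Log-phase H37Rv was diluted to a final OD550 of 0.05 in Middlebrook 7H9 broth, and compounds in DMSO were added in 96-well plates. After a further 24 h at 37 °C/5% CO2, fluorescence was read (ex 544 nm, em 590 nm). Inhibition was scored against the untreated control, with >90% inhibition counted as active in the initial screen.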

[2] = system: Mycobacterium tuberculosis; assay: Antitubercular activity Mycobacterium tuberculosis H37Rv assessed as growth inhibition after 30 days by agar microdilution method; format: functional
Method in brief: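 M. tuberculosis H37Rv (ATCC 27294) grown on L-J medium, harvested in 0.85% saline with 0.05% Tween-80. Compounds, from a DMSO stock, were added as twofold dilutions to Middlebrook 7H10 agar with OADC in tubes. After 30 days of incubation, tubes were compared with untreated H37Rv control tubes. The lowest concentration giving complete inhibition of colonies was reported.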

Staphylococcus aureus = assay: Antibacterial activity Staphylococcus aureus ATCC-25923 assessed as growth inhibition after 24 hrs by twofold serial dilution technique; format: functional; conditions: ATCC-25923, 24 h
Method in brief: (§1)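 Tube twofold serial dilution of compounds dissolved in DMSO, under aseptic conditions. Solvent, growth (negative) and drug (ampicillin) controls were run alongside. Tubes were incubated 24 h at 37 °C. MIC was taken as the lowest concentration giving apparent complete inhibition of growth. Strains were first screened by cup plate method.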

Bacillus spizizenii = assay: Antibacterial activity Bacillus Bacillus subtilis ATCC 6633 assessed as growth inhibition after 24 hrs by twofold serial dilution technique; format: functional; conditions: ATCC 6633, 24 h; method in brief: as §1
Escherichia coli = assay: Antibacterial activity Escherichia coli ATCC-25922 assessed as growth inhibition after 24 hrs by twofold serial dilution technique; format: functional; conditions: ATCC-25922, 24 h; method in brief: as §1
Pseudomonas aeruginosa = assay: Antibacterial activity Pseudomonas aeruginosa ATCC-27853 assessed as growth inhibition after 24 hrs by twofold serial dilution technique; format: functional; conditions: ATCC-27853, 24 h; method in brief: as §1
[3] = Cytotoxicity against african green monkey Vero cells after 72 hrs by MTT assay; format: cell-based; conditions: chlorocebus sabaeus
Method in brief: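 After media removal and a PBS wash, dilutions were added with DMSO control, then incubated 72 h at 37 °C, 5% CO2. Cells were washed, given MTT for 3 h in the dark, and solubilized in DMSO 1–2 h. CC50 was extrapolated from plotted % inhibition (100 − % viability) against concentration.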

[4] = Cytotoxicity against human HepG2 cells after 72 hrs by MTT assay; format: cell-based

| SMILES | -logMIC [1] | MIC [1] [µM] | MIC [2] [µM] | MIC (Staphylococcus aureus) [µM] | MIC (Bacillus spizizenii) [µM] | MIC (Escherichia coli) [µM] | MIC (Pseudomonas aeruginosa) [µM] | CC50 at 72 h [3] [µM] | CC50 at 72 h [4] [µM] |
| --- | --- | --- | --- | --- | --- | --- | --- | --- | --- |
| S=c1n(CN2CCCCC2)nc(Cc2ccccc2Nc2c(Cl)cccc2Cl)n1/N=C/c1ccccc1 | 5.204 | 6.25 (≈ 3.45 µg/mL) | 6.25 (≈ 3.45 µg/mL) | 12.5 (≈ 6.89 µg/mL) | 25 (≈ 13.8 µg/mL) | 12.5 (≈ 6.89 µg/mL) | 25 (≈ 13.8 µg/mL) | > 300 | > 300 |
| NNC(=O)c1ccncc1 [ISONIAZID] |  | < 0.2 | < 0.2 |  |  |  |  |  |  |
| COc1ccc(C2SCC(=O)N2n2c(Cc3ccccc3Nc3c(Cl)cccc3Cl)n[nH]c2=S)cc1 (stereo not given) | 4.301 | 50 (≈ 27.9 µg/mL) |  | 12.5 (≈ 6.98 µg/mL) | 100 (≈ 55.9 µg/mL) | 100 (≈ 55.9 µg/mL) | 100 (≈ 55.9 µg/mL) |  |  |
| COc1ccc(/C=N/n2c(Cc3ccccc3Nc3c(Cl)cccc3Cl)nn3c(=O)c4ccccc4nc23)cc1OC | 4.602 | 25 (≈ 15 µg/mL) |  | 12.5 (≈ 7.49 µg/mL) | 25 (≈ 15 µg/mL) | 25 (≈ 15 µg/mL) | 50 (≈ 30 µg/mL) |  |  |
| S=c1n(CN2CCOCC2)nc(Cc2ccccc2Nc2c(Cl)cccc2Cl)n1/N=C/c1cccs1 | 5.796 | 1.6 (≈ 0.895 µg/mL) | 3.12 (≈ 1.75 µg/mL) | 6.25 (≈ 3.5 µg/mL) | 12.5 (≈ 6.99 µg/mL) | 6.25 (≈ 3.5 µg/mL) | 12.5 (≈ 6.99 µg/mL) | > 300 | 250 |
| O=C1CSC(c2ccccc2)N1n1c(Cc2ccccc2Nc2c(Cl)cccc2Cl)n[nH]c1=S (stereo not given) | 4.301 | 50 (≈ 26.4 µg/mL) |  | 12.5 (≈ 6.61 µg/mL) | 12.5 (≈ 6.61 µg/mL) | 12.5 (≈ 6.61 µg/mL) | 12.5 (≈ 6.61 µg/mL) |  |  |
| COc1ccc(/C=N/n2c(Cc3ccccc3Nc3c(Cl)cccc3Cl)nn(CN3CCOCC3)c2=S)cc1 | 5.204 | 6.25 (≈ 3.65 µg/mL) | 6.25 (≈ 3.65 µg/mL) | 6.25 (≈ 3.65 µg/mL) | 12.5 (≈ 7.29 µg/mL) | 6.25 (≈ 3.65 µg/mL) | 12.5 (≈ 7.29 µg/mL) | > 300 | > 300 |
| S=c1n(CN2CCOCC2)nc(Cc2ccccc2Nc2c(Cl)cccc2Cl)n1/N=C/c1ccccc1 | 6.699 | 0.2 (≈ 0.111 µg/mL) | 0.2 (≈ 0.111 µg/mL) | 6.25 (≈ 3.46 µg/mL) | 6.25 (≈ 3.46 µg/mL) | 12.5 (≈ 6.92 µg/mL) | 12.5 (≈ 6.92 µg/mL) | > 300 | > 300 |
| COc1ccc(/C=N/n2c(Cc3ccccc3Nc3c(Cl)cccc3Cl)nn(CN3CCCCC3)c2=S)cc1OC | 4.903 | 12.5 (≈ 7.64 µg/mL) | 6.25 (≈ 3.82 µg/mL) | 12.5 (≈ 7.64 µg/mL) | 25 (≈ 15.3 µg/mL) | 25 (≈ 15.3 µg/mL) | 25 (≈ 15.3 µg/mL) |  |  |
| COc1ccc(/C=N/n2c(Cc3ccccc3Nc3c(Cl)cccc3Cl)nn(CN3CCCCC3)c2=S)cc1 | 4.903 | 12.5 (≈ 7.27 µg/mL) | 12.5 (≈ 7.27 µg/mL) | 12.5 (≈ 7.27 µg/mL) | 12.5 (≈ 7.27 µg/mL) | 6.25 (≈ 3.63 µg/mL) | 12.5 (≈ 7.27 µg/mL) |  |  |
| O=C1CSC(c2cccs2)N1n1c(Cc2ccccc2Nc2c(Cl)cccc2Cl)n[nH]c1=S (stereo not given) | 4.602 | 25 (≈ 13.4 µg/mL) |  | 12.5 (≈ 6.68 µg/mL) | 12.5 (≈ 6.68 µg/mL) | 12.5 (≈ 6.68 µg/mL) | 12.5 (≈ 6.68 µg/mL) |  |  |
| S=c1n(CN2CCOCC2)nc(Cc2ccccc2Nc2c(Cl)cccc2Cl)n1/N=C/c1ccncc1 | 4.903 | 12.5 (≈ 6.93 µg/mL) | 12.5 (≈ 6.93 µg/mL) | 12.5 (≈ 6.93 µg/mL) | 12.5 (≈ 6.93 µg/mL) | 25 (≈ 13.9 µg/mL) | 25 (≈ 13.9 µg/mL) |  |  |
| S=c1n(CN2CCCCC2)nc(Cc2ccccc2Nc2c(Cl)cccc2Cl)n1/N=C/c1cccs1 | 4.903 | 12.5 (≈ 6.97 µg/mL) | 12.5 (≈ 6.97 µg/mL) | 12.5 (≈ 6.97 µg/mL) | 12.5 (≈ 6.97 µg/mL) | 12.5 (≈ 6.97 µg/mL) | 12.5 (≈ 6.97 µg/mL) |  |  |
